Only some compounds are listed: those with a hit (about 2.9% of all), similar ones and a draw of the others.
PRMT1 inh = PRMT1 (human) inhibition, primary screen; recombinant PRMT1, activity-based probe fluorescence polarization; inhibition, % at 2.79 µM; 370,000 compounds, 1.3% hits;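 active = inhibition above about 21% made by adding two undisclosed values, limit read from the data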
TCR CD3 inh = blocks the human TCR-CD3 interaction; inhibition, % at 9.4 µM; 360,000 compounds, 0.37% hits; TAMRA-labeled TCR probe fluorescence, biochemical; in the data active = inhibition above about 19%;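 also: recombinant mutant TCR 2C K166C tagged with TAMRA read by polarization; 0% = receptor in buffer alone and 100% = receptor with positive control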
ATG4B inh = blocks human ATG4B protease cleavage of LC3 substrate. Q9Y4P1. ATG4B cleavage of LC3-PLA2, NBD-HPC fluorescence, 1 h. inhibition, % at 8.33 µM. 340,000 compounds, 0.51% hits; in the data active = inhibition above about 40%
Target sequence (Q9Y4P1 whole entry, looked up): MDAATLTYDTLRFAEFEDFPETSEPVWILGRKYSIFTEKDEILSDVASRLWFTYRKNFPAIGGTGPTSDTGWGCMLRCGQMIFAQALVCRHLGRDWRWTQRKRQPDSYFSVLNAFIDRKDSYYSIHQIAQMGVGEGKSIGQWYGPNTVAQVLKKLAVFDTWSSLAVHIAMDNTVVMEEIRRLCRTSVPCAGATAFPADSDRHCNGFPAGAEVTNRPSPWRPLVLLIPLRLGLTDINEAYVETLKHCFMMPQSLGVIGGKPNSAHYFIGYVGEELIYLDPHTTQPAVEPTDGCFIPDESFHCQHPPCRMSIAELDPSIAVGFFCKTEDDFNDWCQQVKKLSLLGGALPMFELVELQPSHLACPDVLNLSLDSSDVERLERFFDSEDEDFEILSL
mABHD4 FP = inhibits mouse alpha/beta hydrolase domain 4 | inhibition, % at 8.92 µM | Q8VD66 | purified mABHD4, FP-Rh probe fluorescence polarization | AID 720543 | 370,000 compounds, 0.54% hits;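 active = inhibition exceeding the mean over every tested compound plus 3 SD, cut at about 30% in these data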;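 also: 0% = plate median of compound wells and 100% = S159A mutant with DMSO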
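System: mouse ABHD4 enzyme, wild type / Medium: HEPES pH 7.0, NaCl, Pluronic buffer / Reagent: FP-Rh activity-based fluorescent probe / Control set: S159A mutant high control, sample median low control / Detection: fluorescence polarization with parallel and perpendicular emission, 525/598 nm / Schedule: 45 min + 60 min at 25 °C / Compound dosing: 8.92 µM, single dose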
HTRA1 inh = HTRA1 (human) protease inhibition. AID 504803. Q92743. inhibition, % at 5.96 µM. 340,000 compounds, 0.5% hits. recombinant HTRA1, FP-rhodamine activity-based probe, fluorescence polarization; in the data active = inhibition above about 36%;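 also: 0% = enzyme with DMSO and 100% = wells lacking enzyme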
SIAE primary = blocks human sialic acid acetylesterase. Q9HAT2. SIAE FP-Rh probe binding, fluorescence polarization. inhibition, % at 9.66 µM. 370,000 compounds, 0.69% hits. AID 1053197;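 active = inhibition above a cutoff: mean of compounds within the control limits plus 3 SD of those, cut at about 17% in these data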;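 also: 0% = plate median of compound wells and 100% = probe without SIAE protein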
Numbers without * were called inactive; / = not tested or not shown.

SMILES | PRMT1 inh | TCR CD3 inh | ATG4B inh | mABHD4 FP | HTRA1 inh | SIAE primary
O=C(CC(SCc1ccco1)c1ccc(O)cc1)c1cccs1 (centres undefined) | 22* | 9 | 6 | -17 | -19 | -1
CCOC(=O)c1sc2nc(CC(=O)OC)nc(NCc3ccco3)c2c1C | 22* | 0 | -3 | 15 | 25 | 9
O=c1[nH]c2cc3c(cc2cc1CN(Cc1nnnn1CC1CCCO1)C1CCCCC1)OCO3 (centres undefined) | 23* | -2 | -5 | 2 | -4 | -8
O[C@@H](Cc1ccccc1)[C@@H](/C=C/c1ccccc1)N(Cc1ccccc1)Cc1ccccc1 | 0 | -5 | / | -12 | / | 0
COc1ccc(NC(=O)Nc2cc(C)cc(C)c2)cn1 | 12 | 0 | 5 | -3 | 0 | -2
CCn1c(C)cc(/C=C2/NC(=O)N(CC(=O)Nc3cccc(C)c3)C2=O)c1C | 6 | -3 | 11 | -5 | 1 | 3
Cc1ccc(NC(=O)c2ccc(=O)[nH]n2)cc1S(=O)(=O)Nc1ccc(SC(F)F)cc1 | 46* | 11 | -13 | -60 | -44 | -59
Cc1c(Cl)sn(-c2ccc(Cl)cc2)c1=O | 68* | -4 | 0 | 3 | -3 | -4
CC(C)CC(=O)Nc1nc2ccc(S(C)(=O)=O)cc2s1 | 23* | -6 | -1 | -14 | 1 | -4
Cc1ccc(C(=O)NC(C)CCc2ccccc2)cc1[N+](=O)[O-] (centres undefined) | -2 | -1 | -12 | -12 | -1 | -7
CNC(=S)NNC(=O)c1ccc(=O)n(Cc2ccc(Cl)cc2Cl)c1 | 0 | 0 | 11 | 9 | 1 | -4
Cc1ccc(C(=O)N2CCC(Oc3cccnc3)CC2)c(C)c1 | 3 | / | / | 5 | / | 0
CCCCNS(=O)(=O)CC1NCc2cc(OC)ccc21 (centres undefined) | -5 | / | / | -2 | / | 7
Cc1ccccc1Cn1cc(CN2[C@@H](C)COc3cc(Br)ccc3S2(=O)=O)nn1 | -3 | / | / | -3 | / | 4
CC(=O)N(C1=C(Cl)C(=O)c2ccccc2C1=O)C1CCCCC1 | 92* | 0 | -8 | 11 | 12 | 12
O=C(Nc1ccc(F)cc1)OCc1cn(Cc2ccc(F)cc2)nn1 | -6 | / | / | -5 | / | -1
CCOc1cc(/C=N/n2c(COc3ccccc3)n[nH]c2=S)ccc1O | 5 | 6 | -5 | 4 | 2 | 5
COc1ccccc1N1CCN(C(=O)NCc2cccc(C(F)(F)F)c2)CC1 | 0 | 2 | 44* | 3 | -1 | 1
O=C(CSc1nc2ccccc2c(=O)[nH]1)NC1CCCCC1 | -3 | / | / | 4 | / | -6
CSc1ccc(C(=S)N2CCN(CCO)CC2)cc1 | 21 | 3 | -5 | 0 | 5 | 3
Nc1ncnc2nc(SCc3ccc(Cl)cc3Cl)[nH]c12 | -2 | 5 | -6 | 7 | -1 | 21*
CCN(CC)c1nc(C)c2c(c1C#N)CC(C)(C)OC2 | 4 | -2 | -4 | -7 | 1 | -1
Cc1ccc(S(=O)(=O)C(C#N)c2nc3ccccc3nc2N2CCCC2)cc1 (centres undefined) | 58* | -5 | 1 | 16 | 4 | 6
Cc1ccc(C(=S)N2CCN(Cc3ccccc3)CC2)cc1 | 22* | 2 | 4 | 1 | -2 | 3
COc1cc(C(=O)NC(CCSC)C(=O)OCC(=O)C(C)(C)C)cc(OC)c1OC (centres undefined) | -6 | -1 | -2 | -3 | -6 | -5
SMILES | PRMT1 inh | TCR CD3 inh | ATG4B inh | mABHD4 FP | HTRA1 inh | SIAE primary
CCOC(=O)[C@@]12CCCC3=C1N(CCC3)C(=O)[C@H]2CC(=O)NCC1CCCCC1 | 2 | / | / | 0 | / | -4
Cc1ccc(C2(C)NC(=O)N(CC(=O)Nc3ccc4[nH]c(=O)[nH]c4c3)C2=O)cc1 (centres undefined) | -1 | -1 | -7 | 3 | 2 | 3
COc1ccc2[nH]c(C(=O)N/N=C/c3ccc(O)cc3O)cc2c1 | -2 | 7 | 22 | 18 | 26 | 25*
CCSc1nnc([C@H](Cc2ccccc2)NC(=O)OC(C)(C)C)o1 | 2 | 2 | -14 | 3 | 0 | -3
COc1ccc(C(CC(=O)O)NC(=O)COc2ccccc2OC)cc1OC (centres undefined) | 2 | 4 | -1 | 3 | 4 | 2
Cc1ccc(C)c(S(=O)(=O)Nc2cc(SCC(=O)O)c(O)c3ccccc23)c1 | / | / | -1 | / | 45* | /
O=C(Nc1cccc2ncccc12)c1ccc(-c2ccc(Br)cc2)o1 | 25* | -2 | -19 | -4 | -20 | 1
COC(=O)C[C@@H]1CC[C@H]2[C@H](COc3ccc(NC(=O)c4cccc(C(F)(F)F)c4)cc3C(=O)N2C)O1 | 0 | / | / | -2 | / | 0
Cc1ccc(NNC(=O)c2ccno2)cc1C | 23* | -5 | -9 | -3 | 6 | -2
Cc1ccccc1-n1c(SCC(=O)N2CCOCC2)nc(O)c(Cc2ccccc2)c1=O | 24* | 1 | -1 | -8 | -2 | -4
CCN(CC)C1CC(=O)N(c2ccc(Br)cc2)C1=O (centres undefined) | 46* | 3 | -2 | 2 | -1 | 9
CN1[C@@H](Cc2ccccc2)COc2cccc(F)c2S1(=O)=O | 1 | / | / | 0 | / | -6
CC(C)CN1C(=O)NC(NS(=O)(=O)c2ccc(N)cc2)(C(F)(F)F)C1=O (centres undefined) | 24* | -3 | 1 | -4 | 2 | -3
O=C(Nc1ccccc1)c1ccc(NCCc2ccccc2)c([N+](=O)[O-])c1 | -2 | 3 | -3 | -2 | -12 | 1
CCN(CC)c1ccc(-c2nn3c(-c4ccc(C(C)(C)C)cc4)nnc3s2)cc1 | 5 | / | / | 6 | / | -3
Cc1nc2c(=O)[nH]c(=S)[nH]c2[nH]c1=O | 24* | 5 | 3 | -1 | 5 | -15
CCc1ccc2c(c1)C1(NN=C(c3cccc4ccccc34)S1)C(=O)N2 (centres undefined) | 9 | -2 | / | 29 | 55* | 5
COc1ccccc1-n1ccnc(SCC(=O)NCCc2ccccc2)c1=O | 23* | -5 | -8 | -3 | -3 | 5
N#Cc1c(SCC(=O)Nc2ccc(C(F)(F)F)cc2)sc2c(O)cc(=O)[nH]c12 | 14 | -4 | 5 | -2 | -22 | -12
O=C(OCc1cn(Cc2c(F)cccc2F)nn1)N1CCOCC1 | 0 | / | / | 1 | / | 6
COC(=O)c1cc(C(c2ccccc2O)C2CCC(C)(C)O2)n2ccccc12 (centres undefined) | 4 | / | / | 1 | / | -3
COc1ccc(-n2c(-c3ccc(Cl)cc3)c[nH]c2=S)cc1 | 24* | -12 | 0 | -4 | 3 | 5
O=C(CCN1CCCCC1)c1ccc2c(c1)OCCO2 | 24* | -2 | 10 | 6 | -1 | 2
CCN(CC)C(=O)c1ccc2c(=O)n(Cc3ccc4c(c3)OCO4)c(=S)[nH]c2c1 | 1 | 1 | -5 | 2 | -5 | -1
Cc1ccccc1C(=O)Nc1ccc(-c2nc3ccc(C(=O)c4ccccc4)cc3[nH]2)cc1 | 2 | 67* | 5 | -110 | -112 | -145
